Assay results as given in ChEMBL document CHEMBL1932932, “Natural product libraries to accelerate the high-throughput discovery of therapeutic leads” (J Nat Prod, 2011).
Values after ≈ are worked out from the molar mass of the structure shown. Active and inactive are the calls of the source. No cut-off for these calls is given here.

Tests used:
U-937 = experiment: Antiproliferative activity against human U937 cells assessed as cell viability after 96 hrs by CellTiter-Glo luminescence assay; type: functional, cell-based; details: U-937, 96 h
Outline: (§1)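 Cells grown in 96-well plates with no compound or continuous exposure to 1.5–50 000 nM for 96 h. Growth was read by CellTiter-Glo luminescence. IC50 is the concentration giving 50% growth inhibition versus untreated cells. Two separate replicate experiments were run.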

HT-29 = experiment: Antiproliferative activity against human HT-29 cells assessed as cell viability after 96 hrs by CellTiter-Glo luminescence assay; type: functional, cell-based; details: HT-29, 96 h; outline: as §1
MDA-MB-435 = experiment: Antiproliferative activity against human MDA-MB-435 cells assessed as cell viability after 96 hrs by CellTiter-Glo luminescence assay; type: functional, cell-based; details: MDA-MB-435, 96 h; outline: as §1
[1] = Antiproliferative activity against human H522-T1 cells assessed as cell viability after 96 hrs by CellTiter-Glo luminescence assay; type: functional, cell-based; details: H522-T1, 96 h; outline: as §1
HeLa [2] = experiment: Stabilization of microtubule in human HeLa cells at 20 ug/ml after 24 hrs by Hoechst staining-based fluorescence microscopic analysis; type: functional, cell-based
[3] = tested on: Trypanosoma brucei brucei; experiment: Antitrypanosomal activity against Trypanosoma brucei brucei clone 427-221a assessed as growth inhibition after 40 hrs by ATP-bioluminescence assay; type: functional, organism-based
Outline: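 Bloodstream-form parasites (1×10^4/well) were grown in HMI-9 with 10% FBS, 10% Serum Plus and penicillin/streptomycin at 37 °C, 5% CO2. Samples were tested at 12.5 and 1.25 µg/mL, or serially diluted 25–0.001 µg/mL for IC50, at 0.5% final DMSO. Incubation was 40 h. ATP was read by CellTiter-Glo. Log10 signals were converted to % inhibition against 0.5% DMSO and 50 µM thimerosal controls, and curves were fitted.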

HeLa [4] = experiment: Induction of microfilament disruption in human HeLa cells at 20 ug/ml after 24 hrs by Hoechst staining-based fluorescence microscopic analysis; type: functional, cell-based
Outline: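 HeLa cells (1500/well, 384-well) were seeded and incubated overnight at 37 °C, 5% CO2, then samples were pin-transferred. After 24 h cells were fixed in 4% formaldehyde for 20 min, permeabilised with 0.5% Triton X-100 for 10 min and blocked with 2% BSA. Actin was stained with rhodamine-phalloidin and DNA with Hoechst 33342. Images were taken by automated fluorescence microscopy at 10×.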

RAW264.7 [5] = experiment: Cytotoxicity against mouse RAW264.7 cells assessed as cell viability […] by MTT assay; type: functional; details: in the assay text read “20 hrs” for “24 hrs”
Outline: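 MTT test on extracts at 10 µg/mL and library fractions at 20 µg/mL, dissolved in DMSO. RAW264.7 cells were exposed for 20 h. MTT was then added for 2 h, the medium removed, formazan dissolved in DMSO, and absorbance read at 570 nm.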

PC-3 = experiment: Cytotoxicity against human PC3 cells assessed as cell viability at 10 uM after 24 hrs by MTT assay; type: functional, cell-based
RAW264.7 [6] = experiment: Cytotoxicity against mouse RAW264.7 cells assessed as cell viability at 10 uM after 20 hrs by MTT assay

Work on `COC(=O)/C=C1/CC[C@]2(C)[C@@H](C)CCC[C@]2(C)C1=O` [METHYL AIGNOPSANOATE] yielded an IC50 (U-937) greater than 2.5 µg/mL, an IC50 (HT-29) greater than 2.5 µg/mL and an IC50 (MDA-MB-435) greater than 2.5 µg/mL. The IC50 [1] was greater than 2.5 µg/mL, the Activity (HeLa [2]) was “inactive” and the IC50 [3] was greater than 10 µg/mL. The Activity (HeLa [4]) was “inactive”.
With `CO[C@H]1/C=C\[C@@H](C)CC[C@@H]2C[C@H](C[C@](O)([C@@H]3CSC(=O)N3)O2)OC(=O)/C=C(/C)CC[C@@H]1O` [LATRUNCULOL B] the IC50 (U-937) was greater than 2.5 µg/mL, the IC50 (HT-29) was greater than 2.5 µg/mL and the IC50 (MDA-MB-435) was greater than 2.5 µg/mL. The IC50 [1] was greater than 2.5 µg/mL, the Activity (HeLa [2]) was “Active” and the IC50 [3] was 2 µg/mL (≈ 4.26 µM). For the same compound, the Activity (HeLa [4]) was “inactive”.
With `C=C1C[C@H](C)C[C@@H]2CC=C[C@@H](C/C=C\C(=O)O[C@H]([C@@H](O)/C=C/[C@@H]3CC(C)=CCO3)C[C@@H]3O[C@H]3[C@@H](O)C1)O2` [FIJIANOLIDE B] the IC50 (U-937) was 0.003 µg/mL (≈ 0.00583 µM), the IC50 (HT-29) was 0.003 µg/mL (≈ 0.00583 µM) and the IC50 (MDA-MB-435) was 0.002 µg/mL (≈ 0.00389 µM). For the same compound, the IC50 [1] was 0.002 µg/mL (≈ 0.00389 µM), the Activity (HeLa [2]) was “inactive” and the IC50 [3] was 0.08 µg/mL (≈ 0.155 µM). For the same compound, the Activity (HeLa [4]) was “Active”.
`C[C@]12CCC[C@](C)(C(=O)O)[C@@H]1CC[C@@]1(C)c3cocc3CC[C@H]21` gave an Activity (RAW264.7 [5]) greater than 90 µM.
`C/C1=C/C(=O)O[C@@H]2C[C@@H](CC[C@H](C)/C=C\C(=O)CCC1)O[C@@](O)([C@@H]1CSC(=O)N1)C2` showed an IC50 (U-937) greater than 2.5 µg/mL, an IC50 (HT-29) greater than 2.5 µg/mL and an IC50 (MDA-MB-435) greater than 2.5 µg/mL. The IC50 [1] was greater than 2.5 µg/mL, the Activity (HeLa [2]) was “inactive” and the IC50 [3] was 3.6 µg/mL (≈ 8.23 µM). The Activity (HeLa [4]) was “inactive”.
Compound `C[C@H]1CCC[C@]2(C)C(=O)/C(=C\C(=O)O)CC[C@]12C` [AIGNOPSANOIC ACID A] has an IC50 (U-937) greater than 2.5 µg/mL, an IC50 (HT-29) greater than 2.5 µg/mL and an IC50 (MDA-MB-435) greater than 2.5 µg/mL. For the same compound, the IC50 [1] was greater than 2.5 µg/mL, the Activity (HeLa [2]) was “inactive” and the IC50 [3] was 6.5 µg/mL (≈ 26 µM). The Activity (HeLa [4]) was “inactive”.
Compound `C=CC/C=C\Cc1csc(C(C)(C)[C@H](O)C/C=C\C(=C)CCNC(=O)OC)n1` [MYCOTHIAZOLE] has an IC50 (U-937) of 0.01 µg/mL (≈ 0.0247 µM), an IC50 (HT-29) of 0.7 µg/mL (≈ 1.73 µM) and an IC50 (MDA-MB-435) of 1 µg/mL (≈ 2.47 µM). For the same compound, the IC50 [1] was 1 µg/mL (≈ 2.47 µM), the Activity (HeLa [2]) was “inactive” and the IC50 [3] was 6.7 µg/mL (≈ 16.6 µM). For the same compound, the Activity (HeLa [4]) was “inactive”.
With `COc1cccc2c1C(=O)c1c(O)c3c(c(O)c1C2=O)C[C@@](O)(C(=O)CO)C[C@@H]3O[C@H]1C[C@H](N)[C@H](O)[C@H](C)O1` the Activity (PC-3) was “Active” and the Activity (RAW264.7 [6]) was “Active”.
In the case of `COC(CC1=CC[C@]2(C)[C@@H](C)CCC[C@]2(C)C1=O)OC` [AIGNOPSANE KETAL], the IC50 (U-937) is reported as greater than 2.5 µg/mL, the IC50 (HT-29) is reported as greater than 2.5 µg/mL and the IC50 (MDA-MB-435) is reported as greater than 2.5 µg/mL. The IC50 [1] was greater than 2.5 µg/mL, the Activity (HeLa [2]) was “inactive” and the IC50 [3] was greater than 10 µg/mL. For the same compound, the Activity (HeLa [4]) was “inactive”.
With `C/C1=C/C(=O)O[C@@H]2C[C@@H](CC[C@H](C)/C=C\C=C\CC1)O[C@@](O)([C@@H]1CSC(=O)N1)C2` [LATRUNCULIN A] the IC50 (U-937) was 0.07 µg/mL (≈ 0.166 µM), the IC50 (HT-29) was 0.08 µg/mL (≈ 0.19 µM) and the IC50 (MDA-MB-435) was 0.04 µg/mL (≈ 0.0949 µM). For the same compound, the IC50 [1] was 0.06 µg/mL (≈ 0.142 µM), the Activity (HeLa [2]) was “Active” and the IC50 [3] was 1.2 µg/mL (≈ 2.85 µM). The Activity (HeLa [4]) was “inactive”.
With `C/C(=C/C(=O)O)CC/C=C/C=C\[C@@H](C)CC[C@@H](O)CCCC(=O)c1csc(=O)[nH]1` [APO LATRUNCULIN T] the IC50 (U-937) was greater than 2.5 µg/mL, the IC50 (HT-29) was greater than 2.5 µg/mL and the IC50 (MDA-MB-435) was greater than 2.5 µg/mL. For the same compound, the IC50 [1] was greater than 2.5 µg/mL, the Activity (HeLa [2]) was “inactive” and the IC50 [3] was 4.8 µg/mL (≈ 11.4 µM). For the same compound, the Activity (HeLa [4]) was “inactive”.
`C/C1=C/C(=O)O[C@@H]2C[C@@H](CC[C@H](C)/C=C\CC(=O)CC1)O[C@@](O)([C@@H]1CSC(=O)N1)C2` [LATRUNCULONE B] showed an IC50 (U-937) of 1.18 µg/mL (≈ 2.7 µM), an IC50 (HT-29) of 0.8 µg/mL (≈ 1.83 µM) and an IC50 (MDA-MB-435) greater than 2.5 µg/mL. For the same compound, the IC50 [1] was 0.8 µg/mL (≈ 1.83 µM), the Activity (HeLa [2]) was “Active” and the IC50 [3] was 1 µg/mL (≈ 2.29 µM). For the same compound, the Activity (HeLa [4]) was “inactive”.
`C=C1C[C@H](C)C[C@@H]2CC=C[C@@H](C/C=C\C(=O)O[C@H]3C[C@@H](O[C@H]3/C=C/[C@@H]3CC(C)=CC(=O)O3)[C@@H](O)[C@@H](O)C1)O2` [FIIJIANOLIDE D] gave an IC50 (U-937) greater than 2.5 µg/mL, an IC50 (HT-29) greater than 2.5 µg/mL and an IC50 (MDA-MB-435) greater than 2.5 µg/mL. The IC50 [1] was greater than 2.5 µg/mL, the Activity (HeLa [2]) was “inactive” and the IC50 [3] was 1.4 µg/mL (≈ 2.65 µM). The Activity (HeLa [4]) was “Active”.
Work on `C[C@H]1CCC[C@]2(C)C(=O)[C@H](C(O)C(=O)O)CC[C@]12C` (some centres undefined) [AIGNOPSANOIC ACID B] yielded an IC50 (U-937) greater than 2.5 µg/mL, an IC50 (HT-29) greater than 2.5 µg/mL and an IC50 (MDA-MB-435) greater than 2.5 µg/mL. For the same compound, the IC50 [1] was greater than 2.5 µg/mL, the Activity (HeLa [2]) was “inactive” and the IC50 [3] was greater than 10 µg/mL. For the same compound, the Activity (HeLa [4]) was “inactive”.
With `C=C1C[C@H](C)C[C@@H]2CC=C[C@@H](C/C=C\C(=O)O[C@H]3C[C@@H](O[C@@]3(/C=C/[C@@H]3CC(C)=CCO3)OC)[C@@H](O)[C@@H](O)C1)O2` the IC50 (U-937) was greater than 2.5 µg/mL, the IC50 (HT-29) was greater than 2.5 µg/mL and the IC50 (MDA-MB-435) was greater than 2.5 µg/mL. The IC50 [1] was greater than 2.5 µg/mL, the IC50 [3] was greater than 10 µg/mL and the Activity (HeLa [4]) was “Active”.
With `CCCCCCC(C)CCCCCCCCCOC[C@H](O)COC1[C@@H](O)[C@H](O)[C@@H](O)[C@@H]1O` (some centres undefined) [SACROTRIDE A] the IC50 (U-937) was greater than 2.5 µg/mL, the IC50 (HT-29) was greater than 2.5 µg/mL and the IC50 (MDA-MB-435) was greater than 2.5 µg/mL. The IC50 [1] was greater than 2.5 µg/mL, the Activity (HeLa [2]) was “inactive” and the IC50 [3] was greater than 10 µg/mL. For the same compound, the Activity (HeLa [4]) was “inactive”.
`C/C1=C/C(=O)O[C@@H]2C[C@@H](CC[C@H](C)/C=C\[C@H](O)[C@@H](O)CC1)O[C@@](O)([C@@H]1CSC(=O)N1)C2` [LATRUNCULOL A] showed an IC50 (U-937) of 0.31 µg/mL (≈ 0.68 µM), an IC50 (HT-29) of 0.65 µg/mL (≈ 1.43 µM) and an IC50 (MDA-MB-435) greater than 2.5 µg/mL. For the same compound, the IC50 [1] was 0.76 µg/mL (≈ 1.67 µM), the Activity (HeLa [2]) was “Active” and the IC50 [3] was 0.09 µg/mL (≈ 0.198 µM). For the same compound, the Activity (HeLa [4]) was “inactive”.
Compound `C=C1C[C@H](C)C[C@@H]2CC=C[C@@H](C/C=C\C(=O)O[C@H]3C[C@@H](O[C@H]3/C=C/[C@@H]3CC(C)=CCO3)[C@@H](O)[C@@H](O)C1)O2` [FIJIANOLIDE A] has an IC50 (U-937) of 0.03 µg/mL (≈ 0.0583 µM), an IC50 (HT-29) of 0.04 µg/mL (≈ 0.0777 µM) and an IC50 (MDA-MB-435) of 0.02 µg/mL (≈ 0.0389 µM). The IC50 [1] was 0.02 µg/mL (≈ 0.0389 µM), the Activity (HeLa [2]) was “inactive” and the IC50 [3] was 1.4 µg/mL (≈ 2.72 µM). For the same compound, the Activity (HeLa [4]) was “Active”.
